Results: publication PMC2928052 (Journal of medicinal chemistry, 2010)
Entries after “also recorded” stand apart in the source; their conditions may differ.

Columns and labels:
[1] = target: HIV-1 FSS RNA (upper stem-loop of the HIV-1 frameshift-stimulating RNA); assay: Fluorescence titration of compound into 5′-Cy3-labeled RNA; assay type: binding, HIV-1 (group M subtype D); conditions: Table 2, average ± standard deviation of 3 replicate titrations
[2] = test system: biotinylated HIV-1 FSS RNA; assay: SPR binding kinetics, RNA immobilized on streptavidin-coated CM5 chip; conditions: 1X PBS, 5 mM MgCl2, 0.005 % Tween-20, 1:1 global fit to six sensorgrams
[3] = target: unrelated RNA hairpin (entry 10); conditions: Table 1 entry 10; compound immobilized on chip; previously reported; cited from earlier work
[4] = test system: HIV-1 FSS with single mutation in the loop region (entry 7); assay: Fluorescence titration, Table 1 entry 7; assay type: binding; conditions: entry 7, single mutation in the loop region
[5] = target: unrelated RNA hairpin (entry 11); assay: Fluorescence titration, Table 1 entry 11; assay type: binding
Method in brief: (§1)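 5′-Cy3-labelled oligonucleotide (400 or 500 nM) in 1X PBS pH 7.2 was heated to 65 °C for 4 min, MgCl2 was added, and the sample was cooled slowly to RT. Test compound was titrated in (100 nM–10 μM), with ≥10 min equilibration per addition. Excitation was 550 nm and emission was read at 564.1 nm. Dilution-corrected ΔFU was fit to a 1-site ligand-depletion model, with ≥2 titrations.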

[6] = target: unrelated RNA hairpin (entry 10); assay: Fluorescence titration, Table 1 entry 10; assay type: binding
Method in brief: as §1

[7] = test system: HIV-1 FSS with multiple mutations in the loop region (entry 8); assay: Fluorescence titration, Table 1 entry 8; assay type: binding; conditions: entry 8, multiple mutations in the loop region
[8] = target: DNA homolog of the HIV-1 FSS (entry 9); assay: Fluorescence titration, Table 1 entry 9; assay type: binding
Method in brief: as §1

(Cys-Pro-Phe)2 (disulfide) [Compound 5]
KD [1]: completely ablated binding; also recorded: No Binding

NC[C@@H]1O[C@H](O[C@H]2[C@@H](O)[C@H](O[C@@H]3[C@@H](O)[C@H](N)C[C@H](N)[C@H]3O[C@H]3O[C@H](CN)[C@@H](O)[C@H](O)[C@H]3N)O[C@@H]2CO)[C@H](N)[C@@H](O)[C@@H]1O [Neomycin, neomycin, reference compound]
Association rate (kon) [2]: too rapid to determine accurately
Dissociation rate (koff) [2]: too rapid to determine accurately

(Cys-Pro-Phe)2 (disulfide) [Compound 1]
Binding constant (KD), SPR [3]: No binding
reduction in the binding relative to HIV-1 FSS [4]: 2 fold
Association rate (kon) [2]: 1790 M⁻¹ s⁻¹
Dissociation rate (koff) [2]: 0.0141 s⁻¹
Binding constant (KD), Solution [5]: No saturable binding
Binding constant (KD), Solution [6]: No saturable binding
reduction in the binding relative to HIV-1 FSS [7]: 4 fold
Binding constant (KD), Solution [8]: No saturable binding
